# Columns and labels:
# Format in all cases: functional
# Candida albicans = test: Antifungal activity against Candida albicans Berkout KCCM 50235 after 1 day by twofold broth dilution method; details: Berkout KCCM 50235, 24 h
# Summary of the method: (§1)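 Two-fold broth dilution in modified Sabouraud dextrose broth. Inoculum about 1 × 10⁵ cells/mL. Test agents at final concentrations from 0.2 to 50.0. Incubated at 37 °C, and MIC read after 1 day. Fluconazole and 5-fluorocytosine served as standard agents.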
# Cryptococcus neoformans = test: Antifungal activity against Cryptococcus neoformans KCCM 50564 after 1 day by twofold broth dilution method; details: KCCM 50564, 24 h; summary of the method: as §1
# Aspergillus flavus = test: Antifungal activity against Aspergillus flavus KCCM 11899 after 2 days by twofold broth dilution method; details: KCCM 11899, 48 h
# Summary of the method: (§2)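 Two-fold broth dilution in modified Sabouraud dextrose broth. Inoculum about 1 × 10⁵ cells/mL. Test agents at final concentrations from 0.2 to 50.0. Incubated at 37 °C, and MIC read after 2 days. Fluconazole and 5-fluorocytosine served as standard agents.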
# Aspergillus niger = test: Antifungal activity against Aspergillus niger KCTC 1231 after 2 days by twofold broth dilution method; details: KCTC 1231, 48 h; summary of the method: as §2
# Pichia kudriavzevii = test: Antifungal activity against Candida krusei Berkout KCCM 11655 after 1 day by twofold broth dilution method; details: Berkout KCCM 11655, 24 h; summary of the method: as §1
# Candida tropicalis = test: Antifungal activity against Candida tropicalis Berkout KCCM 50662 after 1 day by twofold broth dilution method; details: Berkout KCCM 50662, 24 h; summary of the method: as §1
smiles,measurement,setting,value
Cc1ccc(SC2=C(Sc3ccc(C)c(C)c3)C(=O)c3ncncc3C2=O)cc1C,MIC,Candida albicans,12.5 µg/mL
same,MIC,Cryptococcus neoformans,3.2 µg/mL
same,MIC,Aspergillus flavus,12.5 µg/mL
same,MIC,Aspergillus niger,25 µg/mL
same,MIC,Pichia kudriavzevii,12.5 µg/mL
same,MIC,Candida tropicalis,12.5 µg/mL
O=C1C(Sc2cccc(F)c2)=C(Sc2cccc(F)c2)C(=O)c2ncncc21,MIC,Candida albicans,6.3 µg/mL
same,MIC,Cryptococcus neoformans,1.6 µg/mL
same,MIC,Aspergillus flavus,25 µg/mL
same,MIC,Aspergillus niger,25 µg/mL
same,MIC,Pichia kudriavzevii,12.5 µg/mL
same,MIC,Candida tropicalis,25 µg/mL
Cc1cccc(SC2=C(Sc3cccc(C)c3)C(=O)c3ncncc3C2=O)c1,MIC,Candida albicans,3.2 µg/mL
same,MIC,Cryptococcus neoformans,0.8 µg/mL
same,MIC,Aspergillus flavus,6.3 µg/mL
same,MIC,Aspergillus niger,1.6 µg/mL
same,MIC,Pichia kudriavzevii,25 µg/mL
same,MIC,Candida tropicalis,12.5 µg/mL
O=C1C(Sc2ccccc2)=C(Sc2ccccc2)C(=O)c2ncncc21,MIC,Candida albicans,6.3 µg/mL
same,MIC,Cryptococcus neoformans,25 µg/mL
same,MIC,Aspergillus flavus,3.2 µg/mL
same,MIC,Aspergillus niger,6.3 µg/mL
same,MIC,Pichia kudriavzevii,6.3 µg/mL
same,MIC,Candida tropicalis,6.3 µg/mL
O=C1C(Sc2ccc(F)c(F)c2)=C(Sc2ccc(F)c(F)c2)C(=O)c2ncncc21,MIC,Candida albicans,12.5 µg/mL
same,MIC,Cryptococcus neoformans,6.3 µg/mL
same,MIC,Aspergillus flavus,1.6 µg/mL
same,MIC,Aspergillus niger,12.5 µg/mL
same,MIC,Pichia kudriavzevii,12.5 µg/mL
same,MIC,Candida tropicalis,6.3 µg/mL
O=C1C(Sc2ccc(F)cc2F)=C(Sc2ccc(F)cc2F)C(=O)c2ncncc21,MIC,Candida albicans,6.3 µg/mL
same,MIC,Cryptococcus neoformans,1.6 µg/mL
same,MIC,Aspergillus flavus,6.3 µg/mL
same,MIC,Aspergillus niger,12.5 µg/mL
same,MIC,Pichia kudriavzevii,12.5 µg/mL
same,MIC,Candida tropicalis,6.3 µg/mL
O=C1C(Sc2ccccc2F)=C(Sc2ccccc2F)C(=O)c2ncncc21,MIC,Candida albicans,6.3 µg/mL
same,MIC,Cryptococcus neoformans,1.6 µg/mL
same,MIC,Aspergillus flavus,12.5 µg/mL
same,MIC,Aspergillus niger,12.5 µg/mL
same,MIC,Pichia kudriavzevii,12.5 µg/mL
same,MIC,Candida tropicalis,6.3 µg/mL
O=C1C(Sc2ccc(O)cc2)=C(Sc2ccc(O)cc2)C(=O)c2ncncc21,MIC,Candida albicans,3.2 µg/mL
same,MIC,Cryptococcus neoformans,12.5 µg/mL
same,MIC,Aspergillus flavus,12.5 µg/mL
same,MIC,Aspergillus niger,25 µg/mL
same,MIC,Pichia kudriavzevii,25 µg/mL
same,MIC,Candida tropicalis,3.2 µg/mL
CCSC1=C(SCC)C(=O)c2ncncc2C1=O,MIC,Candida albicans,12.5 µg/mL
same,MIC,Cryptococcus neoformans,6.3 µg/mL
same,MIC,Aspergillus flavus,6.3 µg/mL
same,MIC,Aspergillus niger,3.2 µg/mL
same,MIC,Pichia kudriavzevii,6.3 µg/mL
same,MIC,Candida tropicalis,12.5 µg/mL
O=C1C(SCCO)=C(SCCO)C(=O)c2ncncc21,MIC,Candida albicans,25 µg/mL
same,MIC,Cryptococcus neoformans,6.3 µg/mL
same,MIC,Aspergillus flavus,25 µg/mL
same,MIC,Aspergillus niger,25 µg/mL
same,MIC,Pichia kudriavzevii,12.5 µg/mL
same,MIC,Candida tropicalis,> 50 µg/mL
COc1ccc(OC)c2ncncc12,MIC,Candida albicans,> 50 µg/mL
same,MIC,Cryptococcus neoformans,50 µg/mL
same,MIC,Aspergillus flavus,50 µg/mL
same,MIC,Aspergillus niger,25 µg/mL
same,MIC,Pichia kudriavzevii,50 µg/mL
same,MIC,Candida tropicalis,> 50 µg/mL
OC(Cn1cncn1)(Cn1cncn1)c1ccc(F)cc1F [FLUCONAZOLE],MIC,Candida albicans,50 µg/mL
same,MIC,Cryptococcus neoformans,6.3 µg/mL
same,MIC,Aspergillus flavus,25 µg/mL
same,MIC,Aspergillus niger,25 µg/mL
same,MIC,Pichia kudriavzevii,25 µg/mL
same,MIC,Candida tropicalis,6.3 µg/mL
Nc1nc(=O)[nH]cc1F [FLUCYTOSINE],MIC,Candida albicans,3.2 µg/mL
same,MIC,Cryptococcus neoformans,12.5 µg/mL
same,MIC,Aspergillus flavus,6.3 µg/mL
same,MIC,Aspergillus niger,6.3 µg/mL
same,MIC,Pichia kudriavzevii,6.3 µg/mL
same,MIC,Candida tropicalis,3.2 µg/mL

# Source: ChEMBL document CHEMBL1932990, “Synthesis and antifungal activity of 6,7-bis(arylthio)-quinazoline-5,8-diones and furo[2,3-f]quinazolin-5-ols” (2012)
